Source: PubChem BioAssay
PTEN del growth – growth suppression of PTEN-null HCT116, primary screen, cell-based, CellTiter-Glo | 140,000 tested, 1.2% active | AID 827, 2007 | viability, % at 10 µM | HCT116 PTEN-null viability, 60 h; hits give low values;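 active = viability at or below a set limit, 4 SD under the median of all tested compounds, cut at about 3.7% in these data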;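 note: PTEN knockout HCT116 line with beta catenin targeted HCT116 as companion control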
bCat KO growth – primary screen for growth suppressors in beta-catenin knockout HCT116 cells (colon tumor, human). viability, % at 10 µM. HCT116 beta-catenin knockout viability, CellTiter-Glo, 60 h; hits give low values. 140,000 tested, 1.5% active;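 active = viability at or under a set limit, the compound median less 4 SD, cut at about 6% in these data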;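 note: 0% = Hyamine 1622 control at 20 µM and 100% = untreated cell control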
HUVEC prolif 384 – inhibitors of HUVEC proliferation, primary screen, cell-based, 384-well. 86,000 tested, 1.1% active. viability, % at 10 µM (by protocol). CellTiter-Glo luminescence, 72 h; hits give low values;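 active = viability at or below 30%; inactive = viability above 30%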;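 note: 100% = median luminescence of DMSO-only cell control wells on each plate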
Lung fibro prol – antiproliferative effect on LL 47 fibroblasts – human, LL 47 cells, CellTiter-Glo luminescence, primary screen | LL 47 human lung fibroblast viability, ATP luminescence; hits give low values | viability, % at 10 µM | 85,000 tested, 1.1% active | AID 719, 2007;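 active = viability at or below 50% in the single dose screen; inactive = viability above 50%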;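 note: compound exposure lasted 72 h before the ATP readout; 100% = median luminescence of untreated cell-only wells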
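test system = LL 47 human lung fibroblasts | amount = 1,150 fibroblasts seeded per well | medium = 15% FBS in IMEM | times = overnight cell rest, 72 h compound treatment at 37 °C | measured by = CellTiter-Glo luminescence measuring cellular ATP | read-out = viability percentage against median untreated-cell control | benchmarks = cell-only wells, no compound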
H69AR inhibit – proliferation blockers of H69AR lung cancer cells, primary screen, cell-based, human, 86K library; H69AR lung tumor viability, ATP luminescence, 72 h; hits give low values; viability, % at 10 µM; 85,000 tested, 6% active;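 active = viability at or below 40%; inactive = viability above 40%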;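 note: multidrug resistant small cell line overexpressing MRP-1 efflux transporter; 100% = mean luminescence of untreated control wells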
* hit, by the source's call; · = not tested or not shown. Shown is part of a subset that was picked to be rich in hits.

SMILES	PTEN del growth	bCat KO growth	HUVEC prolif 384	Lung fibro prol	H69AR inhibit
CCOc1cccc(C2c3c(oc4ccccc4c3=O)C(=O)N2c2ccccn2)c1 (stereo not drawn)	86	76	72	84	100
Cc1ccc(N(CC(O)CN2CCCC2)S(=O)(=O)c2ccc(C)cc2)cc1 (stereo not drawn)	83	90	·	·	·
O=C(CSC1=NS(=O)(=O)c2ccccc21)Nc1ccccc1	104	89	48	53	19*
COc1ccc(NC(=O)CSc2nnc(-c3cccs3)n2-c2ccccc2)cc1	51	52	21*	39*	46
O=C(Cc1ccc(-n2cccc2)cc1)NCc1cccs1	23	18	67	61	29*
CC1(C)Cc2c(cnn2-c2ccccc2)-c2c1c1ccccc1n2CC(O)CCl (stereo not drawn)	66	72	60	92	25*
C(=N\Nc1ncnc2sc3c(c12)CCC3)/c1ccncc1	3.3*	10	·	·	·
O=C(CSc1ncc(-c2ccc(F)cc2)n1Cc1ccco1)Nc1ccc2c(c1)OCO2	69	65	63	101	25*
CCN(CC)CCn1cnc2c([nH]c3cccc(OC)c32)c1=O	91	88	·	·	·
CC1CC(N(C(=O)c2ccco2)c2ccccc2)c2ccccc2N1 (stereo not drawn)	72	82	65	90	15*
Cc1cccc(CSc2cccc3cccnc23)c1	2.8*	4.9*	·	·	·
COc1cc(OC)cc(-c2ncc3ccccn23)c1	84	76	81	98	38*
C[C@@H](C(=O)O)[C@H]1C[C@]1(C)[C@H](NC(=O)OCc1ccccc1)c1ccccc1	86	81	·	·	·
CC1=C(C(=O)OCc2ccccc2)C(c2cccs2)NC(=O)N1CCCC(=O)O (stereo not drawn)	90	90	·	·	·
Fc1cccc(Cl)c1CSc1nnnn1-c1ccc2c(c1)OCO2	72	63	89	92	15*
O=c1c2c3nc4ccccc4nc3n(-c3ccc4c(c3)OCCO4)c2ncn1C1CCCC1	·	·	37	13*	21*
CCn1cc(C2=NOC(C(=O)Nc3ccccc3C(=O)OC)C2)c(C)n1 (stereo not drawn)	93	89	96	93	90
CN(C)CCNC(=O)/C(=C/c1ccc(-c2cccc([N+](=O)[O-])c2)o1)NC(=O)c1ccccc1	29	39	·	·	·
Cc1ccc(-n2c(Cc3cccs3)nnc2SCC(=O)Nc2ccc(F)c(F)c2)cc1	80	78	86	4.0*	77
Cc1ccc(S(=O)(=O)n2nc(-c3cccnc3)nc2N)cc1	98	102	103	101	93
Cc1ccc(NC(=O)CSc2nnc(-c3ccc(S(=O)(=O)N4CCOCC4)cc3)n2C)cc1	109	99	102	97	98
COCCCN1C(=O)c2[nH]nc(-c3ccccc3O)c2C1c1ccc(Cl)cc1 (stereo not drawn)	36	42	89	89	·
CCOC(=O)C1=C(C)Nc2nc3ccccc3n2C1c1ccccc1 (stereo not drawn)	89	97	80	76	11*
COc1cc(CNC2CCCCCC2)cc(OC)c1O	104	93	94	97	98
CCOC(=O)c1ccc(NC(=O)c2c(C)[nH]c(C(=O)OCC)c2C)cc1	99	81	96	49*	75
SMILES	PTEN del growth	bCat KO growth	HUVEC prolif 384	Lung fibro prol	H69AR inhibit
COC(=O)c1cc(=O)n(CCc2ccc(OC)c(OC)c2)c(=Nc2ccc(F)c(Cl)c2)s1	3.7*	2.4*	7.5*	10*	1.1*
CSc1nc(SCC(=O)NCc2ccco2)c2c3c(sc2n1)COC(C)(C)C3	40	31	62	62	23*
CC(C)C(=O)N(c1cc2sc(=O)oc2c2ccccc12)S(=O)(=O)c1cccs1	93	101	103	97	22*
Clc1ccc(OCc2cc(-c3ccccc3)no2)cc1Cl	85	87	·	·	·
CS(=O)(=O)N1CCC(C(=O)Nc2ccc(Oc3ccccc3)cc2)CC1	94	94	84	94	32*
CCCCNC(=O)CC1Nc2ccccc2NC1=O (stereo not drawn)	98	95	102	98	92
Cn1nc(CC(=O)NCc2cccc3ccccc23)c2ccccc2c1=O	62	58	99	97	34*
Cc1cc(NC(=O)CSc2cn(CCNC(=O)c3ccc(Cl)cc3)c3ccccc23)no1	40	45	83	101	84
CCCOc1ccc2nc(NC(=O)OC)[nH]c2c1	14	10	33	49*	31*
CCOc1ccc(-c2[nH]ncc2Oc2cccc(OC)c2)c(O)c1	90	87	69	93	18*
N#CC1=C(N)C(C#N)(C#N)C2(CCC3(CC2)OCCO3)C2CC3(CC=C12)OCCO3 (stereo not drawn)	92	91	94	108	97
NC(=O)C1CCN(C2=C(Cl)C(=O)c3ccccc3C2=O)CC1	20	5.7*	·	·	·
CCOc1ccc(Cl)cc1S(=O)(=O)N1CCN(c2ccc(C)c(C)c2)CC1	70	67	93	91	39*
Cc1cccc(N=Nc2ccc(O)c3ncccc23)c1	14	6.0*	·	·	·
Cn1cc(C(=O)c2ccc(Cl)cc2Cl)cc1C(=O)N/N=C(\N)COc1ccc(Cl)cc1Cl	18	14	62	68	18*
CN(CC(=O)Nc1nc2ccccc2s1)S(=O)(=O)c1ccc(Cl)cc1	94	89	67	88	36*
CN1/C(=C\C(=O)c2cccs2)C(C)(C)c2ccccc21	84	85	·	·	·
COc1ccc([N+](=O)[O-])cc1C1NN=C(c2ccccc2O)S1 (stereo not drawn)	69	72	74	61	27*
CCN(CC)S(=O)(=O)c1ccc2oc(C(=O)NCC3COc4ccccc4O3)c(C)c2c1 (stereo not drawn)	50	49	84	93	32*
O=C(N/N=C/C(Br)=C\c1ccccc1)c1ccc2nc[nH]c2c1	3.3*	2.2*	·	·	·
Cc1ccc(OCC(O)Cn2c(=N)n(CCN3CCOCC3)c3ccccc32)cc1 (stereo not drawn)	62	59	86	91	74
FC(F)(F)c1cc(-c2ccco2)nc(NCCc2ccccc2)n1	50	52	88	89	24*
Oc1ccc(-c2cnns2)c(O)c1	71	54	·	·	·
Cc1ccc(-c2nn(-c3ccccc3)c3[nH]c(=O)c(CNCCN(C)C)cc23)cc1	·	·	43	74	17*
COc1ccc2c(c1)c(=O)oc1cc(OCC(=O)NC3CC3)ccc12	48	3.8*	91	75	36*
CC1CN(c2ncnc3c2oc2ccccc23)CC(C)O1 (stereo not drawn)	90	94	93	97	73
